The record followed here is ChEMBL document CHEMBL4725431, “Harmaline Analogs as Substrate-Selective Cyclooxygenase-2 Inhibitors” (ACS Med Chem Lett, 2020).

The structures appear in SMILES notation.

The target of test [1] is T1, Prostaglandin G/H synthase 1 (Ovis aries, UniProt P05979).
T1 sequence (P05979 whole entry): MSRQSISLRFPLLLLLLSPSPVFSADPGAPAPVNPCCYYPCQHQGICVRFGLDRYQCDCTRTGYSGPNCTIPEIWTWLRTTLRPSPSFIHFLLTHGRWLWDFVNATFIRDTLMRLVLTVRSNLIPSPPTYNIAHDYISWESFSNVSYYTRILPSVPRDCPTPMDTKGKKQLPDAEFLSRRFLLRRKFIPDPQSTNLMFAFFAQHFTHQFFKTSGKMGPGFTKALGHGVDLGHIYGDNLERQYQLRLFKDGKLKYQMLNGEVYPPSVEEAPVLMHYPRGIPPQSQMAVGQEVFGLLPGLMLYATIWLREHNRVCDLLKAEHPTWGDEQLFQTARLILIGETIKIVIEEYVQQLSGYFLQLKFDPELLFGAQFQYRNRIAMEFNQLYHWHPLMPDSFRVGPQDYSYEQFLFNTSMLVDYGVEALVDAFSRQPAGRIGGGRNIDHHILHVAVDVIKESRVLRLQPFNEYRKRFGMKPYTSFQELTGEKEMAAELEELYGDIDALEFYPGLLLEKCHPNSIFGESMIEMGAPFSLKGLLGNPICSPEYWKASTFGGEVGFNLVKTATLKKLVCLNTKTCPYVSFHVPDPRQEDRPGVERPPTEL
As to the kind of experiment: Inhibition of ovine COX1 using [1-14C]AA as substrate preincubated for 20 mins followed by substrate addition and measured for 30 sec by thin layer chromatography analysis. Summed up: (§1)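 Purified enzyme (murine COX-2 at 63 nM, ovine COX-1 at 22.5 nM), hematin-reconstituted, in 100 mM Tris-HCl pH 8.0 with 500 μM phenol. Several inhibitor concentrations or DMSO vehicle preincubated 20 min, then [1-14C]AA 5 μM added at 37 °C for 30 s. Stopped by ether/methanol/citrate pH 4.0 extraction. Radiolabelled PGs separated on TLC and quantified by radioactivity scanning. Run in triplicate.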

Test [2] has as its target T2, Prostaglandin G/H synthase 2 (Mus musculus, UniProt Q05769).
T2 sequence (Q05769 whole entry): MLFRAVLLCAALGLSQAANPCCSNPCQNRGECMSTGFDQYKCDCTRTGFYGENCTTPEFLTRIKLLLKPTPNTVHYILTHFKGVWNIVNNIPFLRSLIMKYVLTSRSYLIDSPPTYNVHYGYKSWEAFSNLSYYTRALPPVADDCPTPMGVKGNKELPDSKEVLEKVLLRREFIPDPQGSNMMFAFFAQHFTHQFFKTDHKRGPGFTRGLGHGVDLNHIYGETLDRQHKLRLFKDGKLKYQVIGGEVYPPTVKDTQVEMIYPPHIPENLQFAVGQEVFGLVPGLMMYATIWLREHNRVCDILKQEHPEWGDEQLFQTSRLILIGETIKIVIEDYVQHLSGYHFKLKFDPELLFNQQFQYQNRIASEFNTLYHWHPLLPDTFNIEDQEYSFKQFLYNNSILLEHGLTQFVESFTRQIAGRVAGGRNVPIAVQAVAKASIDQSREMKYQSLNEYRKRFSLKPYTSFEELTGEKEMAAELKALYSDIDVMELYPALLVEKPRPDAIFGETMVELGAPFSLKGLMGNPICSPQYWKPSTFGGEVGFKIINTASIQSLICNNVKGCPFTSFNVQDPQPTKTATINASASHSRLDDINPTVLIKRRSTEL
As to the kind of experiment: Inhibition of mouse COX2 using [1-14C]AA as substrate preincubated for 20 mins followed by substrate addition and measured for 30 sec by thin layer chromatography analysis. An outline of the steps: as §1

In test [3] the target is T2, Prostaglandin G/H synthase 2. Kind of test: Inhibition of mouse COX2 using arachidonic acid as substrate preincubated for 3 mins followed by substrate addition and measured for 30 sec by LC/MS analysis. Summed up:
(§2)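 Purified murine COX-2 (40 nM in footnote; 50 nM in methods) with 100 nM heme and 1 μM PPHP in 50 mM Tris-HCl pH 8.0, 0.5 mM phenol, 5% DMSO final. Five inhibitor concentrations up to 1 μM plus solvent control. Substrate (AA or 2-AG, 5 μM) added at 37 °C for 30 s. Quenched with solvent containing PGE2-d4/PGE2G-d5. Products measured by LC-MS/MS SRM.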

Test [4] shares this target. Kind of test: Inhibition of mouse COX2 using 2-arachidonylglycerol as substrate preincubated for 3 mins followed by substrate addition and measured for 30 sec by LC/MS analysis. Summed up: as §2

In general, IC50 refers to the concentration that gives 50% inhibition.

In the case of `COc1ccc2c(c1)c1c(n2Cc2ccc(Cl)cc2)C(C)=NCC1`, the IC50 in test [1] is more than 4 µM; in test [2] it was 2.1 µM; in test [3] it was more than 1000 nM; in test [4], more than 1000 nM.
Turning to `COc1cccc2[nH]c3c(c12)CCN=C3C`, the half-inhibitory concentration (IC50) is more than 4 µM in test [1], more than 4 µM in test [2], more than 1000 nM in test [3] and more than 1000 nM in test [4].
As for `COc1ccc2[nH]c3c(c2c1)CCN=C3C`, the IC50 in test [1] is more than 4 µM; in test [2] it was more than 4 µM; in test [3] it was more than 1000 nM; in test [4], more than 1000 nM.
